Data as given in ChEMBL document CHEMBL4196121, “Meridianin D Analogues Display Antibiofilm Activity against MRSA and Increase Colistin Efficacy in Gram-Negative Bacteria” (ACS Med Chem Lett, 2018).
Converted amounts (≈) assume the structure as drawn. The source made the active and inactive calls. The calls are words filed in the database; no cut-off is given here.

How the values were obtained:
Klebsiella pneumoniae [1] = test: Antibacterial activity against Klebsiella pneumoniae ATCC 2146 expressing NDM1 gene after 16 hrs by broth microdilution assay; format: organism-based; conditions: for MIC: […]
Escherichia coli [2] = test: Antibacterial activity against Escherichia coli ATCC 25922 expressing mcr1 gene after 16 hrs by broth microdilution assay; format: organism-based; conditions: in vitro
Acinetobacter baumannii [3] = test: Antibacterial activity against Acinetobacter baumannii isolate 3941 after 16 hrs by broth microdilution assay; format: organism-based
Klebsiella pneumoniae [4] = test: Potentiation of colistin-induced antimicrobial activity against Klebsiella pneumoniae isolate B9 after 16 hrs in presence of 0.01% triton X-100 by broth microdilution assay; format: functional, organism-based
Acinetobacter baumannii [5] = test: Potentiation of colistin-induced antimicrobial activity against Acinetobacter baumannii isolate 4106 after 16 hrs in presence of 0.01% triton X-100 by broth microdilution assay; format: functional, organism-based
Staphylococcus aureus [6] = test: Antibacterial activity against methicillin-resistant Staphylococcus aureus ATCC 43300 after 16 hrs by broth microdilution assay; format: functional; conditions: for MIC: ATCC 43300, 16 h
Klebsiella pneumoniae [7] = test: Antibacterial activity against Klebsiella pneumoniae isolate B9 after 16 hrs by broth microdilution assay; conditions: in vivo
Acinetobacter baumannii [8] = test: Antibacterial activity against Acinetobacter baumannii ATCC 17978 after 16 hrs by broth microdilution assay; format: organism-based
Escherichia coli [9] = test: Antibacterial activity against Escherichia coli ATCC 25922 after 16 hrs by broth microdilution assay; format: organism-based
Staphylococcus aureus [10] = test: Inhibition of biofilm formation in methicillin-resistant Staphylococcus aureus ATCC 43300 after 24 hrs by crystal violet staining based method; format: functional, organism-based; conditions: ATCC 43300, 24 h
Summary of the method: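 Read-out is the IC50, taken as the compound concentration that inhibits 50% of MRSA 43300 biofilm formation.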

Klebsiella pneumoniae [11] = test: Antibacterial activity against Klebsiella pneumoniae isolate C3 after 16 hrs by broth microdilution assay; conditions: for MIC: […]
Acinetobacter baumannii [12] = test: Antibacterial activity against Acinetobacter baumannii isolate 4106 after 16 hrs by broth microdilution assay; format: organism-based
Acinetobacter baumannii [13] = test: Antibacterial activity against Acinetobacter baumannii ATCC 19606 after 16 hrs by broth microdilution assay; format: organism-based, ATCC 19606 = CIP 70.34 = JCM 6841; conditions: for MIC: […]
Acinetobacter baumannii [14] = test: Antibacterial activity against Acinetobacter baumannii isolate 5075 after 16 hrs by broth microdilution assay; format: organism-based
Acinetobacter baumannii [15] = test: Antibacterial activity against Acinetobacter baumannii ATCC 17978 expressing mcr1 gene after 16 hrs by broth microdilution assay; format: organism-based; conditions: in vitro
Staphylococcus aureus [16] = test: Antibiofilm activity against methicillin-resistant Staphylococcus aureus ATCC 43300 assessed induction of dispersion of preformed biofilm after 24 hrs by crystal violet staining based method; format: functional, organism-based; conditions: ATCC 43300, 24 h
Staphylococcus aureus [17] = test: Potentiation of vancomycin-induced antibacterial activity against methicillin-resistant Staphylococcus aureus ATCC 43300 assessed as dispersion of preformed biofilm after 24 hrs by crystal violet staining based method; format: functional, organism-based; conditions: ATCC 43300, 24 h
Acinetobacter baumannii [18] = test: Potentiation of colistin-induced antimicrobial activity against Acinetobacter baumannii ATCC 19606 assessed as fold reduction in colistin MIC after 16 hrs by broth microdilution assay; format: functional, ATCC 19606 = CIP 70.34 = JCM 6841
Summary of the method: (§1)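 Analogue at a fixed 60 μM unless otherwise noted, combined with colistin against the Gram-negative strain. Potentiation is read as the fold reduction in colistin MIC relative to colistin alone. A. baumannii 3941/4106 and K. pneumoniae C3/B9 are primary clinical isolates with genomically encoded colistin resistance.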

Staphylococcus aureus [19] = test: Antibiofilm activity against methicillin-resistant Staphylococcus aureus ATCC 43300 assessed as dispersion of preformed biofilm after 24 hrs by crystal violet staining based method
Klebsiella pneumoniae [20] = test: Potentiation of colistin-induced antimicrobial activity against Klebsiella pneumoniae isolate B9 assessed as fold reduction in colistin MIC after 16 hrs by broth microdilution assay; format: functional; summary of the method: as §1
Acinetobacter baumannii [21] = test: Potentiation of colistin-induced antimicrobial activity against Acinetobacter baumannii ATCC 17978 assessed as fold reduction in colistin MIC after 16 hrs by broth microdilution assay; format: functional; summary of the method: as §1
Klebsiella pneumoniae [22] = test: Potentiation of colistin-induced antimicrobial activity against Klebsiella pneumoniae ATCC 2146 expressing NDM1 gene assessed as fold reduction in colistin MIC after 16 hrs by broth microdilution assay; format: functional; summary of the method: as §1
Acinetobacter baumannii [23] = test: Potentiation of colistin-induced antimicrobial activity against Acinetobacter baumannii ATCC 17978 expressing mcr1 gene assessed as fold reduction in colistin MIC after 16 hrs by broth microdilution assay; format: functional; summary of the method: as §1
Acinetobacter baumannii [24] = test: Potentiation of colistin-induced antimicrobial activity against Acinetobacter baumannii isolate 4106 assessed as fold reduction in colistin MIC after 16 hrs by broth microdilution assay; format: functional; summary of the method: as §1
Escherichia coli [25] = test: Potentiation of colistin-induced antimicrobial activity against Escherichia coli ATCC 25922 expressing mcr1 gene assessed as fold reduction in colistin MIC after 16 hrs by broth microdilution assay; format: functional; summary of the method: as §1
Escherichia coli [26] = test: Potentiation of colistin-induced antimicrobial activity against Escherichia coli ATCC 25922 assessed as fold reduction in colistin MIC after 16 hrs by broth microdilution assay; format: functional; summary of the method: as §1
Acinetobacter baumannii [27] = test: Potentiation of colistin-induced antimicrobial activity against Acinetobacter baumannii isolate 5075 assessed as fold reduction in colistin MIC after 16 hrs by broth microdilution assay; format: functional; summary of the method: as §1
Klebsiella pneumoniae [28] = test: Potentiation of colistin-induced antimicrobial activity against Klebsiella pneumoniae isolate B9 after 16 hrs by broth microdilution assay; format: functional, organism-based; summary of the method: as §1

Structure (SMILES)	MIC (Klebsiella pneumoniae [1]) [µM]	MIC (Escherichia coli [2]) [µM]	MIC (Acinetobacter baumannii [3]) [µM]	MIC (Klebsiella pneumoniae [7]) [µM]	MIC (Acinetobacter baumannii [8]) [µM]	MIC (Escherichia coli [9]) [µM]	IC50 (Staphylococcus aureus [10]) [µM]	MIC (Klebsiella pneumoniae [11]) [µM]	MIC (Acinetobacter baumannii [12]) [µM]	MIC (Acinetobacter baumannii [13]) [µM]	MIC (Acinetobacter baumannii [14]) [µM]	MIC (Acinetobacter baumannii [15]) [µM]	MIC (Staphylococcus aureus [6]) [µM]	also measured
Cc1ccc2[nH]cc(-c3ccnc(N)n3)c2c1.Cl	> 200	> 200	> 200	> 200	> 200	> 200	> 100	> 200	> 200	> 200	> 200	> 200	–	Activity (Klebsiella pneumoniae [4]): inactive; Activity (Acinetobacter baumannii [5]): inactive; Activity (Staphylococcus aureus [6]): inactive
Nc1nccc(-c2c[nH]c3ccccc23)n1	–	–	–	–	–	–	> 100	–	–	–	–	–	–	Activity (Klebsiella pneumoniae [4]): inactive; Activity (Acinetobacter baumannii [5]): inactive; Activity (Staphylococcus aureus [6]): inactive
Nc1nccc(-c2c[nH]c3ccc(Br)cc23)n1	–	–	–	–	–	–	17.9	–	–	–	–	–	200 (≈ 57.8 µg/mL)	EC50 (Staphylococcus aureus [16]): 138 µM; EC50 (Staphylococcus aureus [17]): 92.1 µM
CCn1cc(-c2ccnc(N)n2)c2ccc(Br)cc21.Cl	> 200	> 200	> 200	> 200	> 200	> 200	64	> 200	> 200	> 200	> 200	> 200	200	–
CCCn1cc(-c2ccnc(N)n2)c2ccc(Br)cc21.Cl	–	–	–	–	–	–	34.3	–	–	–	–	–	200	Activity (Klebsiella pneumoniae [1]; in vitro): Toxic; Activity (Acinetobacter baumannii [3]): Toxic; EC50 (Staphylococcus aureus [16]): > 160 µM; Activity (Klebsiella pneumoniae [7]): Toxic; Activity (Acinetobacter baumannii [8]): Toxic; Activity (Klebsiella pneumoniae [11]): Toxic; Activity (Acinetobacter baumannii [12]): Toxic; Activity (Acinetobacter baumannii [13]): Toxic; fold change (FC) (Acinetobacter baumannii [18]): 16; Activity (Acinetobacter baumannii [14]): Toxic; EC50 (Staphylococcus aureus [19]): Not Active
Cl.Cn1cc(-c2ccnc(N)n2)c2ccc(Br)cc21	> 200	> 200	> 200	> 200	> 200	> 200	59.6	> 200	> 200	> 200	> 200	> 200	200	–
CCCCn1cc(-c2ccnc(N)n2)c2ccc(Br)cc21.Cl	> 200	> 200	> 200	> 200	> 200	> 200	> 100	> 200	> 200	> 200	> 200	> 200	–	–
Cl.Nc1nccc(-c2c[nH]c3cc(Br)ccc23)n1	–	–	–	–	–	–	87.4	–	–	–	–	–	> 200	fold change (FC) (Klebsiella pneumoniae [20]): 64; fold change (FC) (Acinetobacter baumannii [21]): 2; fold change (FC) (Klebsiella pneumoniae [22]): 2; fold change (FC) (Acinetobacter baumannii [23]): 32; fold change (FC) (Acinetobacter baumannii [24]): 64; fold change (FC) (Escherichia coli [25]): 2; fold change (FC) (Escherichia coli [26]): 0; fold change (FC) (Acinetobacter baumannii [27]): 4
CCCCn1cc(-c2ccnc(N)n2)c2cc(Br)ccc21.Cl	> 200	> 200	> 200	> 200	> 200	> 200	38.1	> 200	> 200	> 200	> 200	> 200	50	fold change (FC) (Acinetobacter baumannii [21]): 16; EC50 (Staphylococcus aureus [16]): > 160 µM; fold change (FC) (Escherichia coli [26]): 16; fold change (FC) (Acinetobacter baumannii [18]): 16; EC50 (Staphylococcus aureus [19]): Not Active
Cl.Nc1nccc(-c2c[nH]c3ccc(I)cc23)n1	> 200	> 200	> 200	> 200	> 200	> 200	49.3	> 200	> 200	> 200	> 200	> 200	200	–
CN(C)c1nccc(-c2c[nH]c3ccc(Br)cc23)n1.Cl	> 200	> 200	> 200	> 200	> 200	> 200	23.4	> 200	> 200	> 200	> 200	> 200	100	EC50 (Staphylococcus aureus [16]): > 160 µM; EC50 (Staphylococcus aureus [19]): Not Active
Cl.Cn1cc(-c2ccnc(N)n2)c2cc(Br)ccc21	> 200	> 200	> 200	> 200	> 200	> 200	> 100	> 200	> 200	> 200	> 200	> 200	–	–
CCn1cc(-c2ccnc(N)n2)c2cc(Br)ccc21.Cl	> 200	> 200	> 200	> 200	> 200	> 200	66.2	> 200	> 200	> 200	> 200	> 200	200	–
CCCn1cc(-c2ccnc(N)n2)c2cc(Br)ccc21.Cl	> 200	> 200	> 200	> 200	> 200	> 200	69.3	> 200	> 200	> 200	> 200	> 200	100	fold change (FC) (Klebsiella pneumoniae [20]): 512; fold change (FC) (Acinetobacter baumannii [21]): 16; fold change (FC) (Klebsiella pneumoniae [22]): 16; fold change (FC) (Acinetobacter baumannii [23]): 4; fold change (FC) (Acinetobacter baumannii [24]): 64; fold change (FC) (Escherichia coli [25]): 4; fold change (FC) (Escherichia coli [26]): 16; fold change (FC) (Acinetobacter baumannii [27]): 128; Activity (Klebsiella pneumoniae [28]): Active
Cl.Nc1nccc(-c2c[nH]c3cc(I)ccc23)n1	> 200	> 200	> 200	> 200	> 200	> 200	42.5	> 200	> 200	> 200	> 200	> 200	> 200	–
CC(C)Cn1cc(-c2ccnc(N)n2)c2cc(Br)ccc21.Cl	> 200	> 200	> 200	> 200	> 200	> 200	> 100	> 200	> 200	> 200	> 200	> 200	–	fold change (FC) (Acinetobacter baumannii [21]): 16; fold change (FC) (Escherichia coli [26]): 16; fold change (FC) (Acinetobacter baumannii [18]): 16
